Consider 2 compounds from ChEMBL document CHEMBL1134534, “Phenylpiperazinylalkylamino substituted pyridazinones as potent alpha(1) adrenoceptor antagonists” (J Med Chem, 2001).

Assay [1] has as its target T1, 5-hydroxytryptamine receptor 1A (Homo sapiens) (UniProt P08908).
T1 sequence (whole entry): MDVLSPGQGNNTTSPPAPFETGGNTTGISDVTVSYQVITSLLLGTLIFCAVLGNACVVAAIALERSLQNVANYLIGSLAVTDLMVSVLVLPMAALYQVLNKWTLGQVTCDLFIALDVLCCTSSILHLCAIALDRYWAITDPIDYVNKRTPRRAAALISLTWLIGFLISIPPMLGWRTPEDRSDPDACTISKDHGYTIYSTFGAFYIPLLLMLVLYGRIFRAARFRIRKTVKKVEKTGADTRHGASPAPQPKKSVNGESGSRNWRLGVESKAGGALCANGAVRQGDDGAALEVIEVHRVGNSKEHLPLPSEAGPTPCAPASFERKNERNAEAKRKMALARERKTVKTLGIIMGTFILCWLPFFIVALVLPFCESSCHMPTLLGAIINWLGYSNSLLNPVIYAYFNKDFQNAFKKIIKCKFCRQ
Nature of the assay: Percent of maximum effect on binding of [35S]GTP-gamma-S, to HeLa cell membranes expressing the human 5-hydroxytryptamine 1A receptor. It is filed as functional. In outline: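 [35S]GTPγS binding on human 5-HT1A-expressing HeLa membranes, with 30 µM GDP, compound 100 µM–0.1 nM, 20 min then 30 min at 30 °C. Stimulation given as percent increase over basal, with the maximal 5-HT response set to 100%. Emax taken from the nonlinear curve fit; 2–3 experiments.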
In general terms: GTPγS is a poorly hydrolysed GTP analogue; its binding reports G protein activation.

The target in assay [2] is T2, 5-hydroxytryptamine receptor 1A (Homo sapiens, UniProt P08908).
T2 sequence (P08908 whole entry): T1 sequence (whole entry)
Nature of the assay: Binding affinity towards human cloned 5-hydroxytryptamine 1A receptor using [3H]8-OH-DPAT as radioligand.

Assay [3] addresses T2, 5-hydroxytryptamine receptor 1A. Nature of the assay: Ability to influence the binding of [35S]GTP-gamma-S, to HeLa cell membranes expressing the human 5-hydroxytryptamine 1A receptor. It is filed as functional. The gist of the method: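 Membranes from HeLa cells stably expressing human 5-HT1A, in 20 mM HEPES, 3 mM MgSO4, 120 mM NaCl pH 7.4. Preincubated 20 min at 30 °C with 30 µM GDP and compound (100 µM to 0.1 nM), then [35S]GTPγS (150–250 pM) added for a further 30 min at 30 °C. Nonspecific binding defined with 10 µM GTPγS. Filtration, scintillation counting. pEC50 from nonlinear curve fit; 2–3 experiments.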

In assay [4] the target is T3, Alpha-1A adrenergic receptor (Homo sapiens, UniProt P35348).
T3 sequence (P35348 whole entry): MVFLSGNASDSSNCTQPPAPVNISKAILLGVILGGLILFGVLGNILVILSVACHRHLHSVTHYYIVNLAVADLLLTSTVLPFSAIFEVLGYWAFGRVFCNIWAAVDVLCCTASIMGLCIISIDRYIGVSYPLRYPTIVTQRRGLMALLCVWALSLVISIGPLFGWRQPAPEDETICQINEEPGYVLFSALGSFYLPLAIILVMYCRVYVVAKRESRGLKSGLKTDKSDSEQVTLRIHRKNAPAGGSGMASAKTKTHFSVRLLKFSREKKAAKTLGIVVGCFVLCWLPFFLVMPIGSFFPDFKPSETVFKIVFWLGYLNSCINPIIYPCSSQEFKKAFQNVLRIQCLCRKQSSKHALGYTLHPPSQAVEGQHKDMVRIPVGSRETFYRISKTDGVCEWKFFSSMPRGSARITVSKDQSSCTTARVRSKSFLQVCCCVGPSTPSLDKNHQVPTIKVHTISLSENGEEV
Briefly: Binding affinity towards human cloned alpha-1A-adrenoceptor using [3H]prazosin as radioligand.

For assay [5], the target named is T4, Alpha-1A adrenergic receptor (Homo sapiens) (UniProt P35348).
T4 sequence (whole entry): T3 sequence (P35348 whole entry)
Briefly: Experimental binding affinity for alpha-1A-adrenergic receptor. In outline: (§1)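 Membranes (30 µg protein) from CHO cells stably transfected with each human α1 subtype. Nonspecific binding defined with 10 µM phentolamine. Filtration. IC50 from curve fit, converted to Ki by Cheng–Prusoff. Triplicates; 2–3 experiments.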

Assay [6] concerns the target T5, Alpha-1B adrenergic receptor (Homo sapiens, UniProt P35368).
T5 sequence (P35368 whole entry): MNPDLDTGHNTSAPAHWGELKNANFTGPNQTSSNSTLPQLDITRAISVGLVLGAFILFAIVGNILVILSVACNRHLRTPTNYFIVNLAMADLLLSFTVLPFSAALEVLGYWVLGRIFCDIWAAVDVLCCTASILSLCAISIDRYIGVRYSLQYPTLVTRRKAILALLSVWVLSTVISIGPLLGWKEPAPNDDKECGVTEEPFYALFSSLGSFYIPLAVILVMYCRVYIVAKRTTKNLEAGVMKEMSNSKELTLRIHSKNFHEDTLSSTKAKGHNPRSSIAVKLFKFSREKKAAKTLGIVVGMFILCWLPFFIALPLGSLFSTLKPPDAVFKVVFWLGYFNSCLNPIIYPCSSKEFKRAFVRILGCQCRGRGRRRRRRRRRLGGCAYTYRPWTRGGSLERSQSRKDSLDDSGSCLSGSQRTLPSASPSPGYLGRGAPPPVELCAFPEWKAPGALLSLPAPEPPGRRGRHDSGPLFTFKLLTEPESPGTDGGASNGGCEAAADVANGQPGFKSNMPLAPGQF
Nature of the assay: Binding affinity towards human cloned alpha-1B-adrenoceptor using [3H]prazosin as radioligand.

Assay [7] addresses T6, Alpha-1B adrenergic receptor (Homo sapiens) (UniProt P35368).
T6 sequence (whole entry): T5 sequence (P35368 whole entry)
Briefly: Experimental binding affinity for alpha-1B-adrenergic receptor. In outline:
as §1

The target of assay [8] is T7, Alpha-1D adrenergic receptor (Homo sapiens, UniProt P25100).
T7 sequence (P25100 whole entry): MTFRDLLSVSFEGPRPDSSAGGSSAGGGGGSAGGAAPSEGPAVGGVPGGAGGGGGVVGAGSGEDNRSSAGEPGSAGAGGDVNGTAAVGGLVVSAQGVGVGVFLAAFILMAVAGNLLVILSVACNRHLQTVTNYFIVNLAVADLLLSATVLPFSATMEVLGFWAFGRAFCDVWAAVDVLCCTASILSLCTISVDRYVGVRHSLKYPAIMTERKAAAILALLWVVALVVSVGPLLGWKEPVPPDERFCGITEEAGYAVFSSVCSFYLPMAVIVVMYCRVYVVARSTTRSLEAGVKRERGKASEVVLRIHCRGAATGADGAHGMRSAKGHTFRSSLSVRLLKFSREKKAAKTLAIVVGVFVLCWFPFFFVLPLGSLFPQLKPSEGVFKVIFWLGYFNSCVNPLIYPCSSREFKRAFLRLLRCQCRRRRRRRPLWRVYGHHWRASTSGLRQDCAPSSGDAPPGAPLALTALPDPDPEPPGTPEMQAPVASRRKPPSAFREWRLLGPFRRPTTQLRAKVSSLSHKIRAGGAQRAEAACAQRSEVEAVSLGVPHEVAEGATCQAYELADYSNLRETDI
Briefly: Binding affinity towards human cloned alpha-1D-adrenoceptor using [3H]prazosin as radioligand.

The target in assay [9] is T8, Alpha-1D adrenergic receptor (Homo sapiens) (UniProt P25100).
T8 sequence (whole entry): T7 sequence (P25100 whole entry)
Nature of the assay: Experimental binding affinity for alpha-1D-adrenergic receptor. In outline: as §1

For orientation: Ki means a dissociation constant, usually derived from enzyme kinetics or from competition with a known ligand. A word on the EC50: it is the concentration needed to bring the measured effect to its halfway point. In turn, `COc1ccccc1N1CCN(CCCNc2c(C(C)=O)c(C)nn(C)c2=O)CC1` gave an Effect in assay [1] of 17%. Further, the Ki in [2] turned out to be 1.48 nM; in [4] it was 0.89 nM; in [6], 53.4 nM; in [8], 34.5 nM. In assay [3], this compound had an EC50 of 1.58 nM. The same compound yielded a pK1a in assay [5] of 9.09. In assay [7], the pK1b amounted to 7.27. The compound further came in with a pK1d in [9] of 7.46.
The compound `CCC(=O)c1c(-c2ccccc2)nn(C)c(=O)c1NCCN1CCN(c2ccccc2OC)CC1` came in with an Effect in assay [1] of 19%. For the same compound, the Ki in assay [2] turned out to be 4.06 nM; in [4], 0.19 nM; in assay [6], 1.45 nM; in [8], 0.25 nM. In [3], this compound gave an EC50 of 2.51 nM. In assay [5], the pK1a came out at 9.72. Further, in [7], the pK1b amounted to 8.84. In [9], this compound gave a pK1d of 9.6.
